pIC50, pKi: −log10 of the molar value.
What was measured:
Staphylococcus aureus = assay: Inhibition of staphyloxanthin biosynthesis in Staphylococcus aureus Pig1 isolate after 72 hrs; format: functional, organism-based; settings: PIG1, 72 h
Summary of the method: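 Wild-type clinical isolate Pig1 grown in THB (1 mL) with serially diluted compounds, 37 °C, 72 h, in duplicate. Cells centrifuged and washed twice with PBS. Pigment extracted with methanol, OD read at 450 nm. IC50 from dose-response fit of OD data.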

[1] = target: T1, 4,4'-diapophytoene synthase (Staphylococcus aureus, UniProt A9JQL9); assay: Inhibition of Staphylococcus aureus dehydrosqualene synthase expressed in Escherichia coli BL21 (DE3) cells by continuous spectrophotometric assay
T1 sequence (A9JQL9 whole entry): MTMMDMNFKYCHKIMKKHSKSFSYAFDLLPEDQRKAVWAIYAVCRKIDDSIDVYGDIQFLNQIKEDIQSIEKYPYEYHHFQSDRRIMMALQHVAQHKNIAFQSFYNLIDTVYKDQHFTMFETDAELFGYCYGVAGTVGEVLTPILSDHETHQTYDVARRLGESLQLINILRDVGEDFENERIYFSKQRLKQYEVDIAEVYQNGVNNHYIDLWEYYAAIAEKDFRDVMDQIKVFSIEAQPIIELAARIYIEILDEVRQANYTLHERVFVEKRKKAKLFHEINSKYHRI
Summary of the method: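 His-tagged S. aureus CrtM, Ni-NTA purified after IPTG induction (1 mM, 4 h). Compounds preincubated with 2 μg CrtM for 30 min at 20 °C. Phosphate release followed by continuous spectrophotometric coupled assay. IC50 from dose-response fit; Ki derived from IC50 and reported Km.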

BL21-DE3 [2] = assay: Selectivity ratio of IC50 for human squalene synthase to IC50 for Staphylococcus aureus dehydrosqualene synthase expressed in Escherichia coli BL21 (DE3) cells
BL21-DE3 [3] = assay: Selectivity ratio of IC50 for human squalene synthase to IC50 for Staphylococcus aureus dehydrosqualene synthase expressed in Escherichia coli BL21 (DE3) cells assessed as relative selectivity relative to potassium 4-(3-phenoxyphenyl)-1-phosphonatobutane-1-sulfonate
Squalene synthase = target: T2, Squalene synthase (Homo sapiens, UniProt P37268); assay: Inhibition of human recombinant squalene synthase expressed in Escherichia coli BL21 (DE3) cells assessed as formation of 1,10-dioic acid metabolite by liquid scintillation
T2 sequence (P37268 whole entry): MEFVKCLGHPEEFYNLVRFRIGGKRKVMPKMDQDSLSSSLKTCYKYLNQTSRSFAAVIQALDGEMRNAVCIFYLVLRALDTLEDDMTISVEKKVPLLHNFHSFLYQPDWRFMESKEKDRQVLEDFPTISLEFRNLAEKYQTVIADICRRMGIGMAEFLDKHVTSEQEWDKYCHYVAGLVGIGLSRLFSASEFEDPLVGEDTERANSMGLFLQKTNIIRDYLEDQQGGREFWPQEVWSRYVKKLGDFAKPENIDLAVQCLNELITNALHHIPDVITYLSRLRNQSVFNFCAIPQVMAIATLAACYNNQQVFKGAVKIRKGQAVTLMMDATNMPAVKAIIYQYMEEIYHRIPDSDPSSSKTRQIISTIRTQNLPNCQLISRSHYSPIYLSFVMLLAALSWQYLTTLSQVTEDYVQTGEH

| SMILES | pIC50 (Staphylococcus aureus) | pIC50 [1] | other results |
| --- | --- | --- | --- |
| O=P(O)(O)C(CCCc1ccc(-c2ccc(F)cc2F)cc1)S(=O)(=O)O (stereo not given) | 6.74 | – | – |
| CCCc1ccc(Oc2cccc(CCCC(P(=O)(O)O)S(=O)(=O)O)c2)cc1 (stereo not given) | 7.03 | – | pKi [1]: 8.30 |
| O=P(O)(O)C(CCCc1cccc(Oc2cc(Cl)cc(Cl)c2)c1)S(=O)(=O)O (stereo not given) | 7.29 | 5.20 | – |
| O=P(O)(O)C(CCCc1cc(Oc2ccc(F)cc2)ccc1F)S(=O)(=O)O (stereo not given) | 7.23 | 5.68 | – |
| O=P(O)(O)C(CCCc1cccc(Oc2ccc(C(F)(F)F)cc2)c1)S(=O)(=O)O (stereo not given) | 7.40 | – | – |
| CP(=O)(O)C(CCCc1ccc(-c2ccccc2)cc1)P(=O)(O)O (stereo not given) | 5.85 | 5.27 | Ratio IC50 (BL21-DE3 [2]): 0.014; Ratio IC50 (BL21-DE3 [3]): 4.7; pIC50 (Squalene synthase): 7.14 |
| O=P(O)(O)C(CCCc1cccc(Oc2ccc(F)cc2)c1)S(=O)(=O)O (stereo not given) | 7.28 | – | pKi [1]: 8.30 |
| O=P(O)(O)C(CCCc1cccc(Oc2cccc(C(F)(F)F)c2)c1)S(=O)(=O)O (stereo not given) | 7.13 | 5.01 | – |
| O=P(O)(O)C(CCCc1cccc(Oc2ccc(Cl)cc2)c1)S(=O)(=O)O (stereo not given) | 7.41 | 5.60 | – |
| CCCCc1ccc(-c2ccc(CCCC(P(=O)(O)O)S(=O)(=O)O)cc2)cc1 (stereo not given) | 6.80 | – | – |
| O=P(O)(O)C(CCCc1cccc(Oc2ccc(O)cc2)c1)S(=O)(=O)O (stereo not given) | 5.17 | – | – |
| O=P(O)(O)C(CCCc1cccc(Oc2cccc(F)c2)c1)S(=O)(=O)O (stereo not given) | 6.66 | 5.66 | – |
| O=P(O)(O)C(CCCc1cccc(Cc2ccccc2)c1)S(=O)(=O)O (stereo not given) | 6.77 | – | – |
| CC(C)(C)c1ccc(Oc2cccc(CCCC(P(=O)(O)O)S(=O)(=O)O)c2)cc1 (stereo not given) | 7.68 | – | – |
| O=P(O)(O)C(CCCc1cccc(Oc2ccccc2F)c1)S(=O)(=O)O (stereo not given) | 6.29 | 5.16 | – |
| O=P(O)(O)[C@@H](CCCc1cccc(Oc2ccccc2)c1)S(=O)(=O)O | 6.51 | 4.32 | – |
| Cc1ccc(-c2ccc(CCCC(P(=O)(O)O)S(=O)(=O)O)cc2)cc1 (stereo not given) | 6.74 | – | – |
| O=P(O)(O)C(CCCc1cccc(Oc2ccc(Cc3ccccc3)cc2)c1)S(=O)(=O)O (stereo not given) | 7.31 | – | – |
| O=P(O)(O)C(CCCc1cccc(Nc2ccccc2)c1)S(=O)(=O)O (stereo not given) | 6.30 | – | – |

| SMILES | pIC50 (Staphylococcus aureus) | pIC50 [1] | other results |
| --- | --- | --- | --- |
| O=P(O)(O)[C@H](CCCc1cccc(Oc2ccccc2)c1)S(=O)(=O)O | 7.30 | – | – |
| CCCOc1cccc(-c2ccc(CCCC(P(=O)(O)O)S(=O)(=O)O)cc2)c1 (stereo not given) | 6.31 | – | – |
| O=P(O)(O)C(CCc1cccc(Oc2ccccc2)c1)S(=O)(=O)O (stereo not given) | 4.69 | – | Ratio IC50 (BL21-DE3 [2]): 0.0011; Ratio IC50 (BL21-DE3 [3]): 0.4 |
| O=P(O)(O)C(CCCc1cccc(Oc2ccccc2)c1)S(=O)(=O)O (racemic) | 6.96 | – | – |
| O=P(O)(O)C(CCCc1cccc(Oc2ccccc2C(F)(F)F)c1)S(=O)(=O)O (stereo not given) | 6.34 | 4.27 | – |
| COc1ccc(Oc2ccc(F)cc2)cc1CCCC(P(=O)(O)O)S(=O)(=O)O (stereo not given) | 4.86 | – | – |
| O=P(O)(O)C(CCCc1ccc(-c2ccccc2)cc1)P(=O)(O)O | 5.66 | – | pKi [1]: 9.00 |
| O=P(O)(O)C(CCCc1ccc(Oc2ccccc2)cc1)S(=O)(=O)O (stereo not given) | 6.72 | – | – |
| O=P(O)(O)C(CCCc1cccc(Oc2ccc(Cl)c(Cl)c2)c1)S(=O)(=O)O (stereo not given) | 7.96 | 5.66 | – |
| CCn1c2ccccc2c2cc(CCCC(P(=O)(O)O)S(=O)(=O)O)ccc21 (stereo not given) | 3.58 | – | – |
| O=P(O)(O)C(Cc1cccc(Oc2ccccc2)c1)S(=O)(=O)O (stereo not given) | 4.47 | – | Ratio IC50 (BL21-DE3 [2]): 0.0022; Ratio IC50 (BL21-DE3 [3]): 0.8 |
| O=P(O)(O)C(CCCc1cccc(Oc2ccc(-c3ccco3)cc2)c1)S(=O)(=O)O (stereo not given) | 5.96 | 4.58 | – |
| O=P(O)(O)C(CCCc1cccc(Oc2ccccc2Cc2ccccc2)c1)S(=O)(=O)O (stereo not given) | 7.72 | – | – |
| O=P(O)(O)C(CCCc1cccc(Oc2ccc(Oc3ccccc3)cc2)c1)S(=O)(=O)O (stereo not given) | 7.00 | – | – |
| O=P(O)(O)C(CCCc1ccc(-c2ccc(C(F)(F)F)cc2)cc1)P(=O)(O)O | 5.96 | – | Ratio IC50 (BL21-DE3 [2]): 0.014; pKi [1]: 9.30; Ratio IC50 (BL21-DE3 [3]): 4.8 |
| O=P(O)(O)C(CCCc1cccc(Oc2ccc3occc3c2)c1)S(=O)(=O)O (stereo not given) | 7.82 | 5.68 | – |
| O=P(O)(O)C(CCCc1ccc(-c2ccccc2)cc1)S(=O)(=O)O (stereo not given) | 6.46 | – | – |
| O=P(O)(O)C(CCCc1cccc(Oc2cc(F)cc(F)c2)c1)S(=O)(=O)O (stereo not given) | 7.82 | 5.34 | – |
| O=P(O)(O)C(CCCc1cccc(Oc2ccc(F)c(F)c2)c1)S(=O)(=O)O (stereo not given) | 6.96 | 5.77 | – |
